In PubChem BioAssay AID588823 (The Scripps Research Institute Molecular Screening Center, 2011):
Calls of active or inactive are those of the source.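 The calls were made as follows: active = at least 50% inhibition of the target enzyme pPAFAH in mouse brain after oral dosing, with fewer than two other serine hydrolases also hit; inactive = weaker pPAFAH inhibition or two or more other hydrolases hit.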

What was measured:
Assay in all cases: in vivo serine hydrolase selectivity, brain membranes – fluorescence, gel-based ABPP, mouse, in vivo study, late-stage follow-up (AID 588823)
[1] = test system: pPAFAH; conditions: mouse brain membrane proteome, oral dosing, stronger effect = higher value, dose or concentration not given here
Outline: (§1)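 Evaluation – percent inhibition from band integrated optical density versus vehicle, background-corrected · Material – wild-type mouse brain membrane fraction · Controls – vehicle-dosed mice high, blank gel background low · Compound – single oral 50 mg/kg dose, PEG300 vehicle · Detection – in-gel fluorescence scanning after SDS-PAGE separation · Schedule – 4 h dosing, 30 min probe labelling at 37 °C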

[2] = test system: CES1; conditions: mouse brain membrane proteome, oral dosing, stronger effect = higher value, dose or concentration not given here
Outline: as §1

[3] = test system: Anti-targets; conditions: mouse brain membrane proteome, oral dosing, FP-Rh probe
Outline: as §1

Cc1cc(N2CCN(C(=O)Oc3ccc(-c4ccccc4)cn3)CC2)c2ccccc2n1
inhibition [1]: 95.5% | inhibition [2]: 90% | outcome [3]: inactive | anti-target count ([3]; number of FP-Rh anti-targets, stronger effect = lower value): 0
